pIC50, pKi: −log10 of the molar value.
What was measured:
D(2) dopamine receptor [1] = molecular target: T1, D(2) dopamine receptor (Rattus norvegicus, UniProt P61169); experiment: The concentration required to inhibit [3H]spiperone binding to dopamine receptor D2 in rat brain membranes (in vitro); format: cell membranes
Outline: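 Rat striatal membranes (0.05 mg/mL protein) in Tris-HCl with BSA 2 mg/mL, NaCl, cinanserin 10⁻⁶ M and compound. [3H]spiperone (final 0.05 nM) added after 5 min, incubation continued 40 min. Nonspecific binding from 10⁻⁶ M sulpiride. Filtration and scintillation counting.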

[2] = molecular target: Serotonin 2 (5-HT2) receptor (Rattus norvegicus, UniProt P30994+P08909+P14842); experiment: The concentration required to inhibit [3H]ketanserin binding to 5-hydroxytryptamine 2 receptor in rat brain membranes (in vitro); format: cell membranes
Outline: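 Male Sprague-Dawley rat cortical membranes (0.15 mg/mL protein) in Tris-HCl pH 7.6 with BSA 2 mg/mL. Incubated 15 min at 37 °C with compound and [3H]ketanserin (final 0.4 nM). Nonspecific binding from 10⁻⁶ M methysergide. Filtration and scintillation counting. IC50 by nonlinear regression; mean of at least 2 runs, 6 concentrations in triplicate.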

[3] = molecular target: T2, Adrenergic receptor alpha-1 (Rattus norvegicus, UniProt P15823+P23944+P43140); experiment: The concentration required to inhibit [3H]prazosin binding to Alpha-1 adrenergic receptor in rat brain membranes was measured (in vitro); format: cell membranes
T2 sequence (P15823 whole entry): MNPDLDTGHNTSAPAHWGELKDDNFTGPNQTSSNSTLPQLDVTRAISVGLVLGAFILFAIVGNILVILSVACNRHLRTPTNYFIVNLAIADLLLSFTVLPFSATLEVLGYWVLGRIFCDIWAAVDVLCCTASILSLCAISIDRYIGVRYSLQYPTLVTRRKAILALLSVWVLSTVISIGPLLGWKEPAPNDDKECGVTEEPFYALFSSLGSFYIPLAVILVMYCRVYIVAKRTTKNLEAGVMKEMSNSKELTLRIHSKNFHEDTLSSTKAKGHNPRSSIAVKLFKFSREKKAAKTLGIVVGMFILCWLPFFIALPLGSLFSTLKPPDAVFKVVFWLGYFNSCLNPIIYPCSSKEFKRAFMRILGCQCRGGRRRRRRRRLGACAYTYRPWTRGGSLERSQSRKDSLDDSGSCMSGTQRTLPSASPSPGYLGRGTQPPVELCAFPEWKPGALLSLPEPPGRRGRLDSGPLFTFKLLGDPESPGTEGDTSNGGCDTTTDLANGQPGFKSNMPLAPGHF
T2 sequence (P23944 whole entry): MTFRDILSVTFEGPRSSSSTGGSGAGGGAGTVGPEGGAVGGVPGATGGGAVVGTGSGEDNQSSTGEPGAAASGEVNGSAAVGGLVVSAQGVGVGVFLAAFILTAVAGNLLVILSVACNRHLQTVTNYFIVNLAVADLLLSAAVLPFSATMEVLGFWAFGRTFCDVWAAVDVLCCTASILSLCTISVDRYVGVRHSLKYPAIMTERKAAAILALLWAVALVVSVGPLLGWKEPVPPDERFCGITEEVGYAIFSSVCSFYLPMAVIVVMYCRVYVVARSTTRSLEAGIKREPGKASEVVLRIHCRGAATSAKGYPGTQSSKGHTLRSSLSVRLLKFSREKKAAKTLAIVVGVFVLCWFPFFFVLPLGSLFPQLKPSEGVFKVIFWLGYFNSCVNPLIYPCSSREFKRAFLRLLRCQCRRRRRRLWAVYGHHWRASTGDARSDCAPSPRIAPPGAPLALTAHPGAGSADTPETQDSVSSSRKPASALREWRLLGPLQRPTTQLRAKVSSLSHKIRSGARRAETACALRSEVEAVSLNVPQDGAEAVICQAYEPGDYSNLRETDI
T2 sequence (P43140 whole entry): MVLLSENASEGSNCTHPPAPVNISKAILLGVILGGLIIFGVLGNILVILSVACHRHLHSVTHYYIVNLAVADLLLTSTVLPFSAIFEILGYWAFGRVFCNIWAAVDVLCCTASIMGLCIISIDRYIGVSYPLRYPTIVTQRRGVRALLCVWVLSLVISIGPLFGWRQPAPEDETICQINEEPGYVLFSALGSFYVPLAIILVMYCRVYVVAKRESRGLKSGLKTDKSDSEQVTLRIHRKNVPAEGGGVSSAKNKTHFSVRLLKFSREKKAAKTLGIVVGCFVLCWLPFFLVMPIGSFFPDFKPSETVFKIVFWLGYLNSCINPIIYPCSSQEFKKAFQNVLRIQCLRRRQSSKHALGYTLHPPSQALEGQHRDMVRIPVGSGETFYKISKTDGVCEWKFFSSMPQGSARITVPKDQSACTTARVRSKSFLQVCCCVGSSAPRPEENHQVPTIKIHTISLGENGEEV

Rattus norvegicus [4] = experiment: The concentration required to induce head twich for 16 hours in rats when given sc (in vivo); format: functional
Outline: (§1)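 Rats, 6 per dose, dosed sc or po, then given mescaline 20 mg/kg iv 1 h later (6 or 16 h later for duration of action). Head twitches counted for 15 min from injection. Fewer than 3 twitches counted as antagonism.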

Histamine H1 receptor = Histamine H1 receptor (Cavia porcellus, UniProt P31389); experiment: Binding constant against histamine H1 receptor (in vitro)
Outline: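 Male guinea pig cerebellar membranes (0.35 mg/mL protein) in 50 mM sodium phosphate pH 7.5. Incubated 30 min at 25 °C with compound and [3H]mepyramine (final 0.7 nM). Nonspecific binding from 10⁻⁶ M promethazine. Filtration through glass-fibre filters and liquid scintillation counting.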

Rattus norvegicus [5] = experiment: The concentration required to induce head twich for 6 hours in rats when given sc (in vivo); format: functional; outline: as §1
Rattus norvegicus [6] = experiment: The concentration required to induce head twich for 16 hours in rats when given po (in vivo); format: functional; outline: as §1
Rattus norvegicus [7] = experiment: The concentration required to induce head twich for 6 hours in rats when given po (in vivo); format: functional; outline: as §1
D(2) dopamine receptor [8] = molecular target: T1, D(2) dopamine receptor; experiment: Binding constant against dopamine receptor D2 (in vitro)
Outline: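 Rat striatal membranes (0.05 mg protein/mL, Tris-HCl with 2 mg/mL BSA, NaCl, 10^-6 M cinanserin) preincubated 5 min with test compound. [3H]spiperone (final 0.05 nM) then added for a further 40 min. Nonspecific binding defined with 10^-6 M sulpiride. Read-out by filtration and scintillation counting.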

[9] = molecular target: T2, Adrenergic receptor alpha-1; experiment: Binding constant against Alpha-1 adrenergic receptor (in vitro); format: protein assay
Outline: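 Male Sprague-Dawley rat cerebrocortical membranes (0.15 mg/mL protein) in Tris-HCl pH 7.6 with BSA 2 mg/mL. Incubated 40 min at 25 °C with compound and [3H]prazosin (final 0.065 nM). Nonspecific binding from 10⁻⁶ M phentolamine. Filtration and scintillation counting. IC50 values are the mean of at least 2 runs, each with 6 concentrations in triplicate.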

Rattus norvegicus [10] = experiment: The concentration required to induce head twich for 1 hours in rats when given sc (in vivo); format: functional; outline: as §1
Rattus norvegicus [11] = experiment: The concentration required to induce head twich for 1 hours in rats when given po (in vivo); format: functional; outline: as §1
Mus musculus [12] = experiment: The concentration required to induce head twich in mice when given po (in vivo); format: functional
Outline: (§2)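 Mice, 6 per dose, dosed sc 60 min or po 90 min before mescaline 50 mg/kg ip. Observed for 2 min starting 15 min after mescaline; head twitches scored as all-or-none.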

Mus musculus [13] = experiment: The concentration required to induce head twich in mice when given sc (in vivo); format: functional; outline: as §2

T1 sequence (P61169 whole entry): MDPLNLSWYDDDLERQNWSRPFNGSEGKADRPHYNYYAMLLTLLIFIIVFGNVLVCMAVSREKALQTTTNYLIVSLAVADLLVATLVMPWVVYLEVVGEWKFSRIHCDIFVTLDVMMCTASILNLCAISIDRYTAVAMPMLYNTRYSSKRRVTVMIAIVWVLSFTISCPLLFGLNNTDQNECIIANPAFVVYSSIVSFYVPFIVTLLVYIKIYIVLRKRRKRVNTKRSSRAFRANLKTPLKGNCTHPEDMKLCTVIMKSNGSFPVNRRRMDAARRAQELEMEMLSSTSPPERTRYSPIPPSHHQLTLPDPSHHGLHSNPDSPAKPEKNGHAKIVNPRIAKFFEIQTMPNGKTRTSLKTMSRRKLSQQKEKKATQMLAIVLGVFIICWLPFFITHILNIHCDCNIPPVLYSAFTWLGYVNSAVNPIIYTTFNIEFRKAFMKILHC
Sequence of Histamine H1 receptor (P31389 whole entry): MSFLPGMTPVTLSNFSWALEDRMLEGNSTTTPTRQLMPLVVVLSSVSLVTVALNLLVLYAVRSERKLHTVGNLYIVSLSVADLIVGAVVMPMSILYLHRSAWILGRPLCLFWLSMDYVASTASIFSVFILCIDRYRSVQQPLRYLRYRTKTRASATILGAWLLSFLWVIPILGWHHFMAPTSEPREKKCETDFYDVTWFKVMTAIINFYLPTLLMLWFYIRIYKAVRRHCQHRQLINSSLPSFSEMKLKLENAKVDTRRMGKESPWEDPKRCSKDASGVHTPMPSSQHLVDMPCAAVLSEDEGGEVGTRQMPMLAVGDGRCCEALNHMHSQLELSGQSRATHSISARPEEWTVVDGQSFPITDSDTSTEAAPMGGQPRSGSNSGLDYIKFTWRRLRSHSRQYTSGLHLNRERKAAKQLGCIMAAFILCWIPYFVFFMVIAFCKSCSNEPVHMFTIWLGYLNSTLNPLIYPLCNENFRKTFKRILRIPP

pIC50 (D(2) dopamine receptor [1]) | IC50 [2] [nM] | IC50 [3] [nM] | Structure (SMILES) | also measured
< 6.00 | 4 | 700 | Cc1ccc(N2CCN(CCCN3c4cccc5cccc(c45)S3(=O)=O)CC2)cc1 | –
< 6.00 | 5 | > 1000 | O=S1(=O)c2cccc3cccc(c23)N1CCCN1CCN(c2ccc(Cl)cc2)CC1 | –
< 6.00 | 25 | > 1000 | O=[N+]([O-])c1ccc(N2CCN(CCCN3c4cccc5cccc(c45)S3(=O)=O)CC2)cc1 | –
6.22 | 11 | 50 | O=S1(=O)c2cccc3cccc(c23)N1CCCN1CCC(=C(c2ccc(F)cc2)c2ccc(F)cc2)CC1 | –
6.33 | 0.4 | 75 | O=S1(=O)c2cccc3cccc(c23)N1CCCN1CCN(c2nsc3ccccc23)CC1 | –
< 6.00 | 3 | 52 | O=S1(=O)c2cccc3cccc(c23)N1CCCN1CCN(c2ccccc2F)CC1 | –
< 6.00 | 18 | 688 | O=S1(=O)c2cccc3cccc(c23)N1CCCN1CCN(c2cccc(F)c2)CC1 | –
< 6.00 | 200 | > 1000 | CCOC(=O)c1ccc(N2CCN(CCCN3c4cccc5cccc(c45)S3(=O)=O)CC2)cc1 | –
< 6.00 | 275 | > 1000 | O=S1(=O)c2cccc3cccc(c23)N1CCCN1CCN(c2ccc(C(F)(F)F)cc2)CC1 | –
< 6.00 | 6.3 | 269 | O=S1(=O)c2cccc3cccc(c23)N1CCCN1CCN(c2ccccn2)CC1 | –
7.34 | 7 | < 10 | O=S1(=O)c2cccc3cccc(c23)N1CCCN1CCC(n2c(O)nc3ccccc32)CC1 | –
< 6.00 | 240 | 181 | O=S1(=O)N=C(N2CCN(CCCN3c4cccc5cccc(c45)S3(=O)=O)CC2)c2ccccc21 | –
6.29 | 0.3 | 110 | O=S1(=O)c2cccc3cccc(c23)N1CCCN1CCN(c2ccc(O)cc2)CC1 | –
6.00 | 2.3 | 144 | O=S1(=O)c2cccc3cccc(c23)N1CCCN1CCN(c2noc3ccccc23)CC1 | –
6.41 | 0.2 | 27 | O=S1(=O)c2cccc3cccc(c23)N1CCCN1CCC(c2ccccc2)CC1 | –
< 6.00 | 25 | > 1000 | COc1ccc(N2CCN(CCCN3c4cccc5cccc(c45)S3(=O)=O)CC2)cc1 | –
< 6.00 | 2.6 | 141 | O=S1(=O)c2cccc3cccc(c23)N1CCCN1CCN(c2ccccc2)CC1 | –
7.39 | 0.1 | 7.9 | O=C(c1ccc(F)cc1)C1CCN(CCCN2c3cccc4cccc(c34)S2(=O)=O)CC1 | –
– | 1 | 64 | O=S1(=O)c2cccc3cccc(c23)N1CCN1CCN(c2ccc(F)cc2)CC1 | –
< 6.00 | 32 | > 1000 | O=S1(=O)c2cccc3cccc(c23)N1CCCN1CCN(c2ncccn2)CC1 | –
< 6.00 | 540 | > 1000 | O=S1(=O)c2cccc3cccc(c23)N1CCCN1CCN(c2nc3ccccc3s2)CC1 | –
7.64 | – | 37 | Cc1nc2sccn2c(=O)c1CCN1CCC(=C(c2ccc(F)cc2)c2ccc(F)cc2)CC1 [RITANSERIN] | ED50 (Rattus norvegicus [4]): > 5 mg/kg; pKi (Histamine H1 receptor): 8.22; ED50 (Rattus norvegicus [5]): 0.55 mg/kg; ED50 (Rattus norvegicus [6]): 18.4 mg/kg; ED50 (Rattus norvegicus [7]): 1.54 mg/kg; pKi (D(2) dopamine receptor [8]): 7.66; Ki [9]: 29 nM; ED50 (Rattus norvegicus [10]): 0.38 mg/kg; ED50 (Rattus norvegicus [11]): 2.55 mg/kg; ED50 (Mus musculus [12]): 0.09 mg/kg; ED50 (Mus musculus [13]): 0.29 mg/kg
< 6.00 | 7 | > 1000 | O=S1(=O)c2cccc3cccc(c23)N1CCCN1CCN(c2ccc(Br)cc2)CC1 | –

Structure (SMILES) | pIC50 (D(2) dopamine receptor [1]) | IC50 [2] [nM] | IC50 [3] [nM] | also measured
O=S1(=O)c2ccccc2-c2ccccc2N1CCCN1CC=C(c2ccccc2)CC1 | 6.96 | 10 | 10 | –
CN(CCCN1CC=C(c2ccccc2)CC1)S(=O)(=O)c1cccc2ccccc12 | – | > 100 | – | –
O=C1c2cccc3cccc(c23)N1CCCN1CC=C(c2ccccc2)CC1 | < 7.00 | 9.8 | 580 | –
O=S1(=O)c2cccc3cccc(c23)N1CCCN1CC=C(c2ccccc2)CC1 | 6.00 | 1 | 192 | –
O=S(=O)(c1ccccc1)N(CCCN1CC=C(c2ccccc2)CC1)c1ccccc1 | 7.10 | 10 | 35 | –
CS(=O)(=O)N(CCCN1CC=C(c2ccccc2)CC1)c1cccc2ccccc12 | 6.56 | 5.1 | 75 | –
O=S1(=O)c2cccc3cccc(c23)N1CCN1CC=C(c2ccccc2)CC1 | < 7.00 | 6.3 | 98 | –
O=S1(=O)c2cccc3cccc(c23)N1CCCCN1CC=C(c2ccccc2)CC1 | 7.26 | 2.1 | 7.8 | –

— ChEMBL document CHEMBL1125181, “Naphthosultam derivatives: a new class of potent and selective 5-HT2 antagonists” (J Med Chem, 1991)
